{"source": "ChEMBL document CHEMBL1143007", "about": "“Synthesis and evaluation of 4/5-hydroxy-2,3-diaryl(substituted)-cyclopent-2-en-1-ones as cis-restricted analogues of combretastatin A-4 as novel anticancer agents” (J Med Chem, 2007)", "key": {"HT-29": {"tested_on": "HT-29", "assay": "Cytotoxicity against human HT29 cells after 72 hrs by MTT assay", "format": "cell-based", "details": "Homo sapiens, HT-29, 72 h; read-out: IC50", "procedure,_shortened": "(§1)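 MTT assay. Cells seeded at 5000-10 000 per well and incubated at 37 °C in CO₂ with compound at 1-100 µg/mL in triplicate wells for 72 h, then MTT added. Absorbance read at 540 nm; % cytotoxicity = 100 × (1 − treated/control). IC50 obtained by nonlinear regression; NA means IC50 above 100 µg/mL.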"}, "DU-145": {"tested_on": "DU-145", "assay": "Cytotoxicity against human DU145 cells after 72 hrs by MTT assay", "format": "cell-based", "details": "Homo sapiens, DU-145, 72 h; read-out: IC50", "procedure,_shortened": "as §1"}, "KB": {"tested_on": "KB", "assay": "Cytotoxicity against human KB cells after 72 hrs by MTT assay", "format": "cell-based", "procedure,_shortened": "as §1"}, "L132": {"tested_on": "L132", "assay": "Cytotoxicity against human L132 cells after 72 hrs by MTT assay", "format": "cell-based", "procedure,_shortened": "as §1"}, "MIA PaCa-2": {"tested_on": "MIA PaCa-2", "assay": "Cytotoxicity against human MiaPaCa2 cells after 72 hrs by MTT assay", "format": "cell-based", "details": "Homo sapiens, MIA PaCa-2, 72 h; read-out: IC50", "procedure,_shortened": "as §1"}, "[1]": {"assay": "Cytotoxicity against human Hep2 cells after 72 hrs by MTT assay", "format": "cell-based, HEp-2", "procedure,_shortened": "as §1"}, "[2]": {"assay": "Cytotoxicity against human PA1 cells after 72 hrs by MTT assay", "format": "cell-based, PA-1", "procedure,_shortened": "as §1"}, "[3]": {"assay": "Cytotoxicity against human ECV304 cells after 72 hrs by MTT assay", "format": "cell-based, ECV-304", "procedure,_shortened": "as §1"}, "HEK293": {"tested_on": "HEK293", "assay": "Cytotoxicity against human HEK293 cells after 72 hrs by MTT assay", "format": "cell-based", "details": "Homo sapiens, HEK293, 72 h; read-out: IC50", "procedure,_shortened": "as §1"}, "[4]": {"details": "Homo sapiens, KB, 72 h, read-out: IC50"}, "[5]": {"details": "Homo sapiens, L132, 72 h, read-out: IC50"}, "[6]": {"details": "Homo sapiens, HEp-2, 72 h, read-out: IC50"}, "[7]": {"details": "Homo sapiens, PA-1, 72 h, read-out: IC50"}, "[8]": {"details": "Homo sapiens, ECV-304, 72 h, read-out: IC50"}}, "data": [{"smiles": "COc1ccc(OC)c(C2=C(c3cc(OC)c(OC)c(OC)c3)C(=O)CC2O)c1", "note": "(configuration not stated)", "values": [{"measurement": "IC50", "setting": "HT-29", "result": "> 100", "unit": "µg/mL"}, {"measurement": "IC50", "setting": "DU-145", "result": "> 100", "unit": "µg/mL"}, {"measurement": "IC50", "setting": "KB; [4]", "result": "> 100", "unit": "µg/mL"}, {"measurement": "IC50", "setting": "L132; [5]", "result": "> 100", "unit": "µg/mL"}, {"measurement": "IC50", "setting": "MIA PaCa-2", "result": "> 100", "unit": "µg/mL"}, {"measurement": "IC50", "setting": "[1]; [6]", "result": "> 100", "unit": "µg/mL"}, {"measurement": "IC50", "setting": "[2]; [7]", "result": "> 100", "unit": "µg/mL"}, {"measurement": "IC50", "setting": "[3]; [8]", "result": "> 100", "unit": "µg/mL"}, {"measurement": "IC50", "setting": "HEK293", "result": "> 100", "unit": "µg/mL"}]}, {"smiles": "COc1cc(C2=C(c3cc(C)c(OC)c(C)c3)C(OC(C)=O)C/C2=N/O)cc(OC)c1OC", "note": "(configuration not stated)", "values": [{"measurement": "IC50", "setting": "HT-29", "result": "> 100", "unit": "µg/mL"}, {"measurement": "IC50", "setting": "DU-145", "result": "> 100", "unit": "µg/mL"}, {"measurement": "IC50", "setting": "KB; [4]", "result": "> 100", "unit": "µg/mL"}, {"measurement": "IC50", "setting": "L132; [5]", "result": "> 100", "unit": "µg/mL"}, {"measurement": "IC50", "setting": "MIA PaCa-2", "result": "> 100", "unit": "µg/mL"}, {"measurement": "IC50", "setting": "[1]; [6]", "result": "> 100", "unit": "µg/mL"}, {"measurement": "IC50", "setting": "[2]; [7]", "result": "> 100", "unit": "µg/mL"}, {"measurement": "IC50", "setting": "[3]; [8]", "result": "> 100", "unit": "µg/mL"}, {"measurement": "IC50", "setting": "HEK293", "result": "> 100", "unit": "µg/mL"}]}, {"smiles": "COc1ccc(C2=C(c3cc(OC)c(OC)c(OC)c3)C(=O)C(OC(C)=O)C2)cc1OC(C)C", "note": "(configuration not stated)", "values": [{"measurement": "IC50", "setting": "HT-29", "result": "> 100", "unit": "µg/mL"}, {"measurement": "IC50", "setting": "DU-145", "result": "> 100", "unit": "µg/mL"}, {"measurement": "IC50", "setting": "KB; [4]", "result": "> 100", "unit": "µg/mL"}, {"measurement": "IC50", "setting": "L132; [5]", "result": "> 100", "unit": "µg/mL"}, {"measurement": "IC50", "setting": "MIA PaCa-2", "result": "> 100", "unit": "µg/mL"}, {"measurement": "IC50", "setting": "[1]; [6]", "result": "> 100", "unit": "µg/mL"}, {"measurement": "IC50", "setting": "[2]; [7]", "result": "> 100", "unit": "µg/mL"}, {"measurement": "IC50", "setting": "[3]; [8]", "result": "> 100", "unit": "µg/mL"}, {"measurement": "IC50", "setting": "HEK293", "result": "> 100", "unit": "µg/mL"}]}, {"smiles": "COc1ccc(C2=C(c3cc(OC)c(OC)c(OC)c3)/C(=N\\O)C(O)C2)cc1F", "note": "(configuration not stated)", "values": [{"measurement": "IC50", "setting": "HT-29", "result": "< 1", "unit": "µg/mL"}, {"measurement": "IC50", "setting": "DU-145", "result": 10, "unit": "µg/mL"}, {"measurement": "IC50", "setting": "KB; [4]", "result": "< 1", "unit": "µg/mL"}, {"measurement": "IC50", "setting": "L132; [5]", "result": "< 1", "unit": "µg/mL"}, {"measurement": "IC50", "setting": "MIA PaCa-2", "result": 94, "unit": "µg/mL"}, {"measurement": "IC50", "setting": "[1]; [6]", "result": "< 1", "unit": "µg/mL"}, {"measurement": "IC50", "setting": "[2]; [7]", "result": "> 100", "unit": "µg/mL"}, {"measurement": "IC50", "setting": "[3]; [8]", "result": 43, "unit": "µg/mL"}, {"measurement": "IC50", "setting": "HEK293", "result": "> 100", "unit": "µg/mL"}]}, {"smiles": "COc1cc(C2=C(c3cc(C)c(OC)c(C)c3)C(O[Si](C)(C)C(C)(C)C)CC2=O)cc(OC)c1OC", "note": "(configuration not stated)", "values": [{"measurement": "IC50", "setting": "HT-29", "result": 10, "unit": "µg/mL"}, {"measurement": "IC50", "setting": "DU-145", "result": "> 100", "unit": "µg/mL"}, {"measurement": "IC50", "setting": "KB; [4]", "result": 40, "unit": "µg/mL"}, {"measurement": "IC50", "setting": "L132; [5]", "result": "> 100", "unit": "µg/mL"}, {"measurement": "IC50", "setting": "[1]; [6]", "result": 26, "unit": "µg/mL"}, {"measurement": "IC50", "setting": "[2]; [7]", "result": 32, "unit": "µg/mL"}, {"measurement": "IC50", "setting": "[3]; [8]", "result": 15, "unit": "µg/mL"}, {"measurement": "IC50", "setting": "HEK293", "result": 29, "unit": "µg/mL"}]}, {"smiles": "COc1ccc(C2=C(c3cc(OC)c(OC)c(OC)c3)C(=O)C(O)C2)cc1F", "note": "(configuration not stated)", "values": [{"measurement": "IC50", "setting": "HT-29", "result": "< 1", "unit": "µg/mL"}, {"measurement": "IC50", "setting": "DU-145", "result": 27, "unit": "µg/mL"}, {"measurement": "IC50", "setting": "KB; [4]", "result": 4.5, "unit": "µg/mL"}, {"measurement": "IC50", "setting": "L132; [5]", "result": "< 1", "unit": "µg/mL"}, {"measurement": "IC50", "setting": "MIA PaCa-2", "result": 64, "unit": "µg/mL"}, {"measurement": "IC50", "setting": "[1]; [6]", "result": "< 1", "unit": "µg/mL"}, {"measurement": "IC50", "setting": "[2]; [7]", "result": "> 100", "unit": "µg/mL"}, {"measurement": "IC50", "setting": "[3]; [8]", "result": 19.5, "unit": "µg/mL"}, {"measurement": "IC50", "setting": "HEK293", "result": "> 100", "unit": "µg/mL"}]}, {"smiles": "COc1ccc(C2=C(c3cc(OC)c(OC)c(OC)c3)/C(=N\\O)CC2OC(C)=O)cc1", "note": "(stereo in doubt; 40)", "values": [{"measurement": "IC50", "setting": "HT-29", "result": "< 1", "unit": "µg/mL"}, {"measurement": "IC50", "setting": "DU-145", "result": 21, "unit": "µg/mL"}, {"measurement": "IC50", "setting": "KB; kb", "result": "< 1", "unit": "µg/mL"}, {"measurement": "IC50", "setting": "L132; l132", "result": "< 1", "unit": "µg/mL"}, {"measurement": "IC50", "setting": "MIA PaCa-2", "result": "< 1", "unit": "µg/mL"}, {"measurement": "IC50", "setting": "[1]; hep-2", "result": "< 1", "unit": "µg/mL"}, {"measurement": "IC50", "setting": "[2]; pa-1", "result": "< 1", "unit": "µg/mL"}, {"measurement": "IC50", "setting": "[3]; ecv-304", "result": 60, "unit": "µg/mL"}, {"measurement": "IC50", "setting": "HEK293", "result": 22, "unit": "µg/mL"}]}]}
